Tested on: U2OS
Experiment: Multiplex assay against U2OS
Assay type: toxicity, cell-based
Conditions: human
Procedure, shortened: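 Live cells were stained at seeding with Hoechst33342, BioTracker Green Microtubule Cytoskeleton Dye, MitoTracker Red and Annexin V Alexa Fluor 680. Following compound addition, they were imaged on a CQ1 microscope at 37°C and 5% CO2 and gated by CellPathfinder machine learning into Hoechst high-intensity objects or normal cells, with normal cells split into healthy, pyknosed or fragmented nuclei and pyknosed cells into mitotic or apoptotic. Tubulin, mitochondrial-mass and membrane-permeability phenotypes are per cents of healthy-nucleus cells.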

[1] = 12 h, 1 µM, compound concentration 1 uM, replicate 1
[2] = 12 h, 1 µM, compound concentration 1 uM, replicate 2
[3] = 12 h, 10 µM, compound concentration 10 uM, replicate 1
[4] = 12 h, 10 µM, compound concentration 10 uM, replicate 2
[5] = 24 h, 1 µM, compound concentration 1 uM, replicate 1
[6] = 24 h, 1 µM, compound concentration 1 uM, replicate 2
[7] = 24 h, 10 µM, compound concentration 10 uM, replicate 1
[8] = 24 h, 10 µM, compound concentration 10 uM, replicate 2
[9] = 48 h, 1 µM, compound concentration 1 uM, replicate 1
[10] = 48 h, 1 µM, compound concentration 1 uM, replicate 2
[11] = 48 h, 10 µM, compound concentration 10 uM, replicate 1
[12] = 48 h, 10 µM, compound concentration 10 uM, replicate 2

SMILES: CN(C)C(=O)C(CCN1CCC(O)(c2ccc(Cl)cc2)CC1)(c1ccccc1)c1ccccc1.Cl [LOPERAMIDE HYDROCHLORIDE]
- Population Apoptotic (%) [1]: 37%
- Population Fragmented Nuclei (%) [1]: 11%
- Population Healthy Nuclei (%) [1]: 69%
- Population Hoechst High Intensity Objects (%) [1]: 4%
- Population Membrane Permeable-Phenotype (%) [1]: 5%
- Population Mitochondria Different-Phenotype (%) [1]: 82%
- Population Mitotic Cells (%) [1]: 62%
- Population Normal (%) [1]: 95%
- Population Pyknosed Nuclei (%) [1]: 19%
- Population Tubulin-Different-Phenotype (%) [1]: 87%
- Total Cell Count [1]: 181
- Population Apoptotic (%) [2]: 25%
- Population Fragmented Nuclei (%) [2]: 5%
- Population Healthy Nuclei (%) [2]: 88%
- Population Hoechst High Intensity Objects (%) [2]: 7%
- Population Membrane Permeable-Phenotype (%) [2]: 11%
- Population Mitochondria Different-Phenotype (%) [2]: 90%
- Population Mitotic Cells (%) [2]: 75%
- Population Normal (%) [2]: 92%
- Population Pyknosed Nuclei (%) [2]: 6%
- Population Tubulin-Different-Phenotype (%) [2]: 65%
- Total Cell Count [2]: 55
- Population Apoptotic (%) [3]: 66%
- Population Fragmented Nuclei (%) [3]: 16%
- Population Healthy Nuclei (%) [3]: 42%
- Population Hoechst High Intensity Objects (%) [3]: 5%
- Population Membrane Permeable-Phenotype (%) [3]: 77%
- Population Mitotic Cells (%) [3]: 33%
- Population Normal (%) [3]: 95%
- Population Pyknosed Nuclei (%) [3]: 40%
- Total Cell Count [3]: 129
- Population Apoptotic (%) [4]: 82%
- Population Fragmented Nuclei (%) [4]: 8%
- Population Healthy Nuclei (%) [4]: 48%
- Population Hoechst High Intensity Objects (%) [4]: 6%
- Population Membrane Permeable-Phenotype (%) [4]: 94%
- Population Mitochondria Different-Phenotype (%) [4]: 100%
- Population Mitotic Cells (%) [4]: 17%
- Population Normal (%) [4]: 93%
- Population Pyknosed Nuclei (%) [4]: 43%
- Population Tubulin-Different-Phenotype (%) [4]: 100%
- Total Cell Count [4]: 64
- Population Apoptotic (%) [5]: 60%
- Population Fragmented Nuclei (%) [5]: 10%
- Population Healthy Nuclei (%) [5]: 74%
- Population Hoechst High Intensity Objects (%) [5]: 5%
- Population Membrane Permeable-Phenotype (%) [5]: 6%
- Population Mitochondria Different-Phenotype (%) [5]: 84%
- Population Mitotic Cells (%) [5]: 40%
- Population Normal (%) [5]: 94%
- Population Pyknosed Nuclei (%) [5]: 14%
- Population Tubulin-Different-Phenotype (%) [5]: 75%
- Total Cell Count [5]: 222
- Population Apoptotic (%) [6]: 53%
- Population Fragmented Nuclei (%) [6]: 5%
- Population Healthy Nuclei (%) [6]: 71%
- Population Hoechst High Intensity Objects (%) [6]: 4%
- Population Membrane Permeable-Phenotype (%) [6]: 16%
- Population Mitochondria Different-Phenotype (%) [6]: 89%
- Population Mitotic Cells (%) [6]: 46%
- Population Normal (%) [6]: 95%
- Population Pyknosed Nuclei (%) [6]: 22%
- Population Tubulin-Different-Phenotype (%) [6]: 62%
- Total Cell Count [6]: 68
- Population Apoptotic (%) [7]: 92%
- Population Fragmented Nuclei (%) [7]: 23%
- Population Healthy Nuclei (%) [7]: 18%
- Population Hoechst High Intensity Objects (%) [7]: 4%
- Population Membrane Permeable-Phenotype (%) [7]: 92%
- Population Mitochondria Different-Phenotype (%) [7]: 100%
- Population Mitotic Cells (%) [7]: 7%
- Population Normal (%) [7]: 95%
- Population Pyknosed Nuclei (%) [7]: 57%
- Population Tubulin-Different-Phenotype (%) [7]: 100%
- Total Cell Count [7]: 146
- Population Apoptotic (%) [8]: 98%
- Population Fragmented Nuclei (%) [8]: 10%
- Population Healthy Nuclei (%) [8]: 26%
- Population Hoechst High Intensity Objects (%) [8]: 10%
- Population Membrane Permeable-Phenotype (%) [8]: 86%
- Population Mitochondria Different-Phenotype (%) [8]: 95%
- Population Mitotic Cells (%) [8]: 1%
- Population Normal (%) [8]: 89%
- Population Pyknosed Nuclei (%) [8]: 62%
- Population Tubulin-Different-Phenotype (%) [8]: 95%
- Total Cell Count [8]: 70
- Population Apoptotic (%) [9]: 60%
- Population Fragmented Nuclei (%) [9]: 6%
- Population Healthy Nuclei (%) [9]: 78%
- Population Hoechst High Intensity Objects (%) [9]: 6%
- Population Mitochondria Different-Phenotype (%) [9]: 72%
- Population Mitotic Cells (%) [9]: 40%
- Population Normal (%) [9]: 93%
- Population Pyknosed Nuclei (%) [9]: 15%
- Population Tubulin-Different-Phenotype (%) [9]: 59%
- Total Cell Count [9]: 345
- Population Apoptotic (%) [10]: 61%
- Population Fragmented Nuclei (%) [10]: 7%
- Population Healthy Nuclei (%) [10]: 68%
- Population Hoechst High Intensity Objects (%) [10]: 3%
- Population Membrane Permeable-Phenotype (%) [10]: 8%
- Population Mitochondria Different-Phenotype (%) [10]: 65%
- Population Mitotic Cells (%) [10]: 38%
- Population Normal (%) [10]: 96%
- Population Pyknosed Nuclei (%) [10]: 23%
- Population Tubulin-Different-Phenotype (%) [10]: 47%
- Total Cell Count [10]: 118
- Population Apoptotic (%) [11]: 98%
- Population Fragmented Nuclei (%) [11]: 33%
- Population Healthy Nuclei (%) [11]: 5%
- Population Hoechst High Intensity Objects (%) [11]: 9%
- Population Membrane Permeable-Phenotype (%) [11]: 100%
- Population Mitochondria Different-Phenotype (%) [11]: 100%
- Population Mitotic Cells (%) [11]: 1%
- Population Normal (%) [11]: 90%
- Population Pyknosed Nuclei (%) [11]: 61%
- Population Tubulin-Different-Phenotype (%) [11]: 100%
- Total Cell Count [11]: 177
- Population Apoptotic (%) [12]: 100%
- Population Fragmented Nuclei (%) [12]: 21%
- Population Healthy Nuclei (%) [12]: 30%
- Population Hoechst High Intensity Objects (%) [12]: 21%
- Population Membrane Permeable-Phenotype (%) [12]: 95%
- Population Mitotic Cells (%) [12]: 0%
- Population Normal (%) [12]: 78%
- Population Pyknosed Nuclei (%) [12]: 48%
- Total Cell Count [12]: 92
